The text below walks through data of ChEMBL document CHEMBL3758134, “Avertoxins A-D, Prenyl Asteltoxin Derivatives from Aspergillus versicolor Y10, an Endophytic Fungus of Huperzia serrata” (J Nat Prod, 2015).

SMILES strings stand for the structures. A value given as a limit tells only on which side of the number the result lay.

For assay [1], the system named is MDA-MB-231. Nature of the assay: Antiproliferative activity against human MDA-MB-231 cells assessed as cell viability after 72 hrs by SRB assay. The class given is functional, cell-based. The following applies: MDA-MB-231, 72 h. An outline of the steps: (§1)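 Cells grown in DMEM with 10% FBS and exposed to compound for 72 h. Viability read by sulforhodamine B (SRB) staining.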

A short description of assay [2]: Antiproliferative activity against human HCT116 cells assessed as cell viability after 72 hrs by SRB assay. Type of assay: functional, cell-based. The following applies: HCT-116, 72 h. The procedure, abridged: as §1
The test system of assay [3] is HeLa. Nature of the assay: Antiproliferative activity against human HeLa cells assessed as cell viability after 72 hrs by SRB assay. Type of assay: functional, cell-based. The procedure, abridged:
as §1

Assay [4] deals with Acetylcholinesterase (Homo sapiens, UniProt P22303). In words: Inhibition of human acetylcholinesterase after 30 mins by microplate reader-based Ellman's method.
Acetylcholinesterase, sequence (P22303 whole entry): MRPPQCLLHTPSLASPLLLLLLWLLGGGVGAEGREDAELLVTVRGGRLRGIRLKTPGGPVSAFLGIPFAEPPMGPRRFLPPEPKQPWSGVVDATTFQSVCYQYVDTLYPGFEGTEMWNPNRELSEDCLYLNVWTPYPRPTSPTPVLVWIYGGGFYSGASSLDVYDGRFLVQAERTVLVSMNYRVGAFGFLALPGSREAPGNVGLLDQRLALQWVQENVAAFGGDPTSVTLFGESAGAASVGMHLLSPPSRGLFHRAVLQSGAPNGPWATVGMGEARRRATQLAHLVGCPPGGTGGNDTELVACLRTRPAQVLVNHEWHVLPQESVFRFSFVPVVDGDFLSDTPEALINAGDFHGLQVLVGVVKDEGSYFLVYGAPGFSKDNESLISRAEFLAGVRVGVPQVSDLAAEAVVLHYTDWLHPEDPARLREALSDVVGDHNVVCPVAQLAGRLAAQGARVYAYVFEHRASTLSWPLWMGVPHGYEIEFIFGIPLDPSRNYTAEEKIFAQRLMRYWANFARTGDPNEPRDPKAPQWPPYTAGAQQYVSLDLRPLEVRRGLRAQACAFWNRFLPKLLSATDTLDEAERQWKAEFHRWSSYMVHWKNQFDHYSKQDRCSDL

Turning to `CC[C@H]1O[C@@H]2O[C@H](/C=C/C=C/C=C/c3oc(=O)c4c(c3C)O[C@H](C)C4(C)C)[C@H](O)[C@]2(C)[C@@]1(C)O`, the concentration for half-maximal inhibition (IC50) in assay [1] is greater than 50 µM; in assay [2], 50 µM; in assay [3] it was 48 µM.

Regarding `CC[C@H]1O[C@@H]2O[C@H](/C=C/C=C/C=C/c3oc(=O)cc(OC)c3C)[C@H](O)[C@]2(C)[C@@]1(C)O`, the 50% inhibitory concentration (IC50) in assay [1], in assay [2] and in assay [3] was greater than 50 µM throughout.

For `COc1cc([C@@H]2c3cc4c(cc3[C@@H](O[C@@H]3O[C@@H]5CO[C@@H](C)O[C@H]5[C@H](O)[C@H]3O)[C@H]3COC(=O)[C@H]23)OCO4)cc(OC)c1O` [ETOPOSIDE], the concentration for half-maximal inhibition (IC50) in assay [1] was determined as 4.2 µM; in assay [2] it was 26.1 µM; in assay [3], 3.2 µM.

For `CC[C@H]1O[C@@H]2O[C@H](/C=C/C=C/C=C/c3oc(=O)cc(OC/C=C(\C)C(=O)OC)c3C)[C@H](O)[C@]2(C)[C@@]1(C)O`, the IC50 in assay [4] was 14.9 µM; in assay [1] it was 35 µM; in assay [2], 9 µM; in assay [3], greater than 50 µM.

Turning to `CC[C@H]1O[C@@H]2O[C@H](/C=C/C=C/C=C/c3oc(=O)cc(OCC=C(C)C)c3C)[C@H](O)[C@]2(C)[C@@]1(C)O`, the values for the IC50 in assay [1], in assay [2] and in assay [3] were 37 µM, 44 µM and 48 µM, respectively.

For `COC(=O)/C(C)=C/COc1cc(=O)oc(/C=C/C=C/C=C/[C@H]2O[C@H]3O[C@H](C)[C@](C)(O)[C@@]3(C)[C@H]2O)c1C`, the IC50 in assay [1] is 28 µM; in assay [2], 21 µM; in assay [3], 11 µM.
